Source: ChEMBL document CHEMBL1765020, “Synthesis and structure-affinity relationships of novel dibenzylideneacetone derivatives as probes for β-amyloid plaques” (J Med Chem, 2011)
Values belong to the molecule of their own block, whether it stands above or below them.

Key:
Spleen [1] = test: Biodistribution in ddY mouse spleen at 10 uCi/100 uL, iv after 2 mins by gamma counting; format: ADME, organism-based; details: in vivo
Intestine [2] = test: Biodistribution in ddY mouse intestine at 10 uCi/100 uL, iv after 30 mins by gamma counting; format: ADME, organism-based; details: in vivo, 0.5 h
In short: (§1)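 Normal female ddY mice (5 weeks, about 20 g; n = 4 per group) received radiotracer iv. Organs were removed and weighed at 2–120 min and counted in a γ-counter. Percent dose per gram of wet tissue was calculated against diluted aliquots of the injected material and reported as mean ± SD.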

Heart [3] = test: Biodistribution in ddY mouse heart at 10 uCi/100 uL, iv after 2 mins by gamma counting; format: ADME, organism-based; details: in vivo; in short: as §1
Intestine [4] = test: Biodistribution in ddY mouse intestine at 10 uCi/100 uL, iv after 15 mins by gamma counting; format: ADME, organism-based; details: in vivo, 0.25 h; in short: as §1
Kidney [5] = test: Biodistribution in ddY mouse kidney at 10 uCi/100 uL, iv after 2 mins by gamma counting; format: ADME, organism-based; details: in vivo
Liver [6] = test: Biodistribution in ddY mouse liver at 10 uCi/100 uL, iv after 2 mins by gamma counting; format: ADME, organism-based; details: in vivo
Kidney [7] = test: Biodistribution in ddY mouse kidney at 10 uCi/100 uL, iv after 30 mins by gamma counting; format: ADME, organism-based; details: in vivo, 0.5 h
Heart [8] = test: Biodistribution in ddY mouse heart at 10 uCi/100 uL, iv after 60 mins by gamma counting; format: ADME, organism-based; details: in vivo, 1 h; in short: as §1
Kidney [9] = test: Biodistribution in ddY mouse kidney at 10 uCi/100 uL, iv after 60 mins by gamma counting; format: ADME, organism-based; details: in vivo, 1 h
Heart [10] = test: Biodistribution in ddY mouse heart at 10 uCi/100 uL, iv after 30 mins by gamma counting; format: ADME, organism-based; details: in vivo, 0.5 h; in short: as §1
Brain [11] = test: Biodistribution in ddY mouse brain at 10 uCi/100 uL, iv after 2 mins by gamma counting; format: ADME, organism-based; details: in vivo; in short: as §1
[12] = Partition coefficient, log D of the compound; format: physicochemical; details: octanol/water
In short: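 Radiotracer partitioned between n-octanol and PBS: vortexed 3 min at room temperature, centrifuged 5 min at 3000 rpm. Weighed samples of the octanol (100 μL) and buffer (500 μL) layers were counted. log D is the log of the ratio of counts per gram, octanol versus PBS.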

Spleen [13] = test: Biodistribution in ddY mouse spleen at 10 uCi/100 uL, iv after 30 mins by gamma counting; format: ADME, organism-based; details: in vivo, 0.5 h
Bone [14] = test: Biodistribution in ddY mouse bone at 10 uCi/100 uL, iv after 60 mins by gamma counting; format: ADME, organism-based, Bone element; details: in vivo, 1 h; in short: as §1
Lung [15] = test: Biodistribution in ddY mouse lung at 10 uCi/100 uL, iv after 15 mins by gamma counting; format: ADME, organism-based; details: in vivo, 0.25 h
Stomach [16] = test: Biodistribution in ddY mouse stomach at 10 uCi/100 uL, iv after 2 mins by gamma counting; format: ADME, organism-based; details: in vivo
Heart [17] = test: Biodistribution in ddY mouse heart at 10 uCi/100 uL, iv after 15 mins by gamma counting; format: ADME, organism-based; details: in vivo, 0.25 h; in short: as §1
Kidney [18] = test: Biodistribution in ddY mouse kidney at 10 uCi/100 uL, iv after 15 mins by gamma counting; format: ADME, organism-based; details: in vivo, 0.25 h
Brain [19] = test: Ratio of drug uptake in ddY mouse brain at 10 uCi/100 uL, iv after 2 mins to drug uptake in ddY mouse brain at 10 uCi/100 uL, iv after 60 mins; format: ADME, organism-based; details: in vivo
In short: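 Normal female ddY mice (5 weeks, about 20 g) received the radiotracer iv, with groups of 4 per time point. At 2 and 60 min, brain and other organs were excised and weighed and counted in a γ-counter. %ID/g wet tissue was taken against diluted injectate aliquots. The ratio is brain %ID/g at 2 min divided by brain %ID/g at 60 min.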

Bone [20] = test: Biodistribution in ddY mouse bone at 10 uCi/100 uL, iv after 30 mins by gamma counting; format: ADME, organism-based, Bone element; details: in vivo, 0.5 h; in short: as §1
Lung [21] = test: Biodistribution in ddY mouse lung at 10 uCi/100 uL, iv after 2 mins by gamma counting; format: ADME, organism-based; details: in vivo
Blood [22] = test: Biodistribution in ddY mouse blood at 10 uCi/100 uL, iv after 60 mins by gamma counting; format: ADME, organism-based; details: in vivo, 1 h; in short: as §1
Intestine [23] = test: Biodistribution in ddY mouse intestine at 10 uCi/100 uL, iv after 2 mins by gamma counting; format: ADME, organism-based; details: in vivo; in short: as §1
Brain [24] = test: Biodistribution in ddY mouse brain at 10 uCi/100 uL, iv after 30 mins by gamma counting; format: ADME, organism-based; details: in vivo, 0.5 h; in short: as §1
Stomach [25] = test: Biodistribution in ddY mouse stomach at 10 uCi/100 uL, iv after 60 mins by gamma counting; format: ADME, organism-based; details: in vivo, 1 h
Blood [26] = test: Biodistribution in ddY mouse blood at 10 uCi/100 uL, iv after 30 mins by gamma counting; format: ADME, organism-based; details: in vivo, 0.5 h; in short: as §1
Intestine [27] = test: Biodistribution in ddY mouse intestine at 10 uCi/100 uL, iv after 60 mins by gamma counting; format: ADME, organism-based; details: in vivo, 1 h; in short: as §1
Brain [28] = test: Biodistribution in ddY mouse brain at 10 uCi/100 uL, iv after 15 mins by gamma counting; format: ADME, organism-based; details: in vivo, 0.25 h; in short: as §1
Spleen [29] = test: Biodistribution in ddY mouse spleen at 10 uCi/100 uL, iv after 60 mins by gamma counting; format: ADME, organism-based; details: in vivo, 1 h
Bone [30] = test: Biodistribution in ddY mouse bone at 10 uCi/100 uL, iv after 15 mins by gamma counting; format: ADME, organism-based, Bone element; details: in vivo, 0.25 h; in short: as §1
Blood [31] = test: Biodistribution in ddY mouse blood at 10 uCi/100 uL, iv after 15 mins by gamma counting; format: ADME, organism-based; details: in vivo, 0.25 h; in short: as §1
Liver [32] = test: Biodistribution in ddY mouse liver at 10 uCi/100 uL, iv after 60 mins by gamma counting; format: ADME, organism-based; details: in vivo, 1 h
Blood [33] = test: Biodistribution in ddY mouse blood at 10 uCi/100 uL, iv after 2 mins by gamma counting; format: ADME, organism-based; details: in vivo; in short: as §1
Stomach [34] = test: Biodistribution in ddY mouse stomach at 10 uCi/100 uL, iv after 30 mins by gamma counting; format: ADME, organism-based; details: in vivo, 0.5 h
Liver [35] = test: Biodistribution in ddY mouse liver at 10 uCi/100 uL, iv after 15 mins by gamma counting; format: ADME, organism-based; details: in vivo, 0.25 h
Lung [36] = test: Biodistribution in ddY mouse lung at 10 uCi/100 uL, iv after 60 mins by gamma counting; format: ADME, organism-based; details: in vivo, 1 h
Stomach [37] = test: Biodistribution in ddY mouse stomach at 10 uCi/100 uL, iv after 15 mins by gamma counting; format: ADME, organism-based; details: in vivo, 0.25 h
Bone [38] = test: Biodistribution in ddY mouse bone at 10 uCi/100 uL, iv after 2 mins by gamma counting; format: ADME, organism-based, Bone element; details: in vivo; in short: as §1
Liver [39] = test: Biodistribution in ddY mouse liver at 10 uCi/100 uL, iv after 30 mins by gamma counting; format: ADME, organism-based; details: in vivo, 0.5 h
Brain [40] = test: Biodistribution in ddY mouse brain at 10 uCi/100 uL, iv after 60 mins by gamma counting; format: ADME, organism-based; details: in vivo, 1 h; in short: as §1
Lung [41] = test: Biodistribution in ddY mouse lung at 10 uCi/100 uL, iv after 30 mins by gamma counting; format: ADME, organism-based; details: in vivo, 0.5 h
Spleen [42] = test: Biodistribution in ddY mouse spleen at 10 uCi/100 uL, iv after 15 mins by gamma counting; format: ADME, organism-based; details: in vivo, 0.25 h

- Drug uptake (Spleen [1]): 5.39 % ID/g
- Drug uptake (Intestine [2]): 24.34 % ID/g
- Drug uptake (Heart [3]): 10.55 % ID/g
- Drug uptake (Intestine [4]): 12.82 % ID/g
- Drug uptake (Kidney [5]): 16.48 % ID/g
- Drug uptake (Liver [6]): 24.15 % ID/g
- Drug uptake (Kidney [7]): 11.51 % ID/g
- Drug uptake (Heart [8]): 5.14 % ID/g
- Drug uptake (Kidney [9]): 9.43 % ID/g
- Drug uptake (Heart [10]): 5.44 % ID/g
- Drug uptake (Brain [11]): 5.15 % ID/g
- logD [12]: 3.08
- Drug uptake (Spleen [13]): 5.44 % ID/g
- Drug uptake (Bone [14]): 2.54 % ID/g
- Drug uptake (Lung [15]): 11.77 % ID/g
- Drug uptake (Stomach [16]): 3.26 % ID/organ
- Drug uptake (Heart [17]): 7.64 % ID/g
- Drug uptake (Kidney [18]): 14.15 % ID/g
- Ratio (Brain [19]): 4.06
- Drug uptake (Bone [20]): 2.94 % ID/g
- Drug uptake (Lung [21]): 12.19 % ID/g
- Drug uptake (Blood [22]): 3.59 % ID/g
- Drug uptake (Intestine [23]): 6.58 % ID/g
- Drug uptake (Brain [24]): 1.35 % ID/g
- Drug uptake (Stomach [25]): 1.28 % ID/organ
- Drug uptake (Blood [26]): 4.68 % ID/g
- Drug uptake (Intestine [27]): 26.26 % ID/g
- Drug uptake (Brain [28]): 1.89 % ID/g
- Drug uptake (Spleen [29]): 5.35 % ID/g
- Drug uptake (Bone [30]): 2.93 % ID/g
- Drug uptake (Blood [31]): 7.99 % ID/g
- Drug uptake (Liver [32]): 14.07 % ID/g
- Drug uptake (Blood [33]): 7.44 % ID/g
- Drug uptake (Stomach [34]): 1.93 % ID/organ
- Drug uptake (Liver [35]): 30.09 % ID/g
- Drug uptake (Lung [36]): 5.44 % ID/g
- Drug uptake (Stomach [37]): 2.61 % ID/organ
- Drug uptake (Bone [38]): 2.97 % ID/g
- Drug uptake (Liver [39]): 19.24 % ID/g
- Drug uptake (Brain [40]): 1.27 % ID/g
- Drug uptake (Lung [41]): 7.43 % ID/g
- Drug uptake (Spleen [42]): 6.62 % ID/g
Structure (SMILES): CNc1ccc(/C=C/C(=O)/C=C/c2ccc(OCCOCCOCC[18F])cc2)cc1

- Drug uptake (Spleen [1]): 4.26 % ID/g
- Drug uptake (Intestine [2]): 17.5 % ID/g
- Drug uptake (Heart [3]): 7.6 % ID/g
- Drug uptake (Intestine [4]): 10.53 % ID/g
- Drug uptake (Kidney [5]): 12.95 % ID/g
- Drug uptake (Liver [6]): 22.32 % ID/g
- Drug uptake (Kidney [7]): 7.13 % ID/g
- Drug uptake (Heart [8]): 1.47 % ID/g
- Drug uptake (Kidney [9]): 3.67 % ID/g
- Drug uptake (Heart [10]): 1.9 % ID/g
- Drug uptake (Brain [11]): 4.13 % ID/g
- logD [12]: 2.97
- Drug uptake (Spleen [13]): 4.46 % ID/g
- Drug uptake (Bone [14]): 2.33 % ID/g
- Drug uptake (Lung [15]): 6.34 % ID/g
- Drug uptake (Stomach [16]): 6.28 % ID/organ
- Drug uptake (Heart [17]): 3.33 % ID/g
- Drug uptake (Kidney [18]): 12.77 % ID/g
- Ratio (Brain [19]): 4.59
- Drug uptake (Bone [20]): 2.08 % ID/g
- Drug uptake (Lung [21]): 12.3 % ID/g
- Drug uptake (Blood [22]): 1.6 % ID/g
- Drug uptake (Intestine [23]): 4.12 % ID/g
- Drug uptake (Brain [24]): 1.04 % ID/g
- Drug uptake (Stomach [25]): 3.98 % ID/organ
- Drug uptake (Blood [26]): 2.46 % ID/g
- Drug uptake (Intestine [27]): 21.57 % ID/g
- Drug uptake (Brain [28]): 1.51 % ID/g
- Drug uptake (Spleen [29]): 1.93 % ID/g
- Drug uptake (Bone [30]): 2.42 % ID/g
- Drug uptake (Blood [31]): 3.89 % ID/g
- Drug uptake (Liver [32]): 6.88 % ID/g
- Drug uptake (Blood [33]): 5.38 % ID/g
- Drug uptake (Stomach [34]): 6 % ID/organ
- Drug uptake (Liver [35]): 24.41 % ID/g
- Drug uptake (Lung [36]): 1.86 % ID/g
- Drug uptake (Stomach [37]): 7.39 % ID/organ
- Drug uptake (Bone [38]): 2.88 % ID/g
- Drug uptake (Liver [39]): 14.07 % ID/g
- Drug uptake (Brain [40]): 0.9 % ID/g
- Drug uptake (Lung [41]): 3.38 % ID/g
- Drug uptake (Spleen [42]): 6.19 % ID/g
Structure (SMILES): CN(C)c1ccc(/C=C/C(=O)/C=C/c2ccc(OCCOCCOCC[18F])cc2)cc1
